# Measurements of several laboratories.
# Each line is one published result; the experiments were not run side by side.
# Organism: Plasmodium falciparum
# Observed: parasite growth
SMILES,test,system,conditions,measurement,value
COc1cnc(Nc2ccnc3cc(-c4ccc(S(=O)(=O)N5CCN(C)CC5)cc4)ccc23)cn1,,D6,"drug-resistant strain, blood stage",EC50,130 nM
CCN(CC)CCCC(C)Nc1ccnc2cc(Cl)ccc12 (centres unmarked),,NF54,blood stage,IC50,4.2 nM
CN1CCN(S(=O)(=O)c2ccc(-c3ccc4c(Nc5ccnnc5)ccnc4c3)cc2)CC1,,D6,"drug-resistant strain, blood stage",EC50,2100 nM
O=C(c1ccc(Nc2nccc(-c3ccc4ccccc4c3)n2)cc1)N1CCC(N2CCCC2)CC1,SYBR Green,3D7,"1 µM, blood stage",inhibition,> 75%
O=C(Nc1cc(F)ccc1C(=O)O)c1ccc(-c2ccccc2)cc1,SYBR Green,NF54,"10 µM, 96 h, blood stage",inhibition,17.2%
CN1CCN(c2nccc(Nc3ccc4c(Nc5cnccn5)ccnc4c3)n2)CC1,,D6,"drug-resistant strain, blood stage",EC50,180 nM
CCCC1CCN(c2cc3c(cc2F)c(=O)c(-c2nc(C)no2)cn3CC)CC1,,3D7,"72 h, blood stage",EC50,8 nM
CN1CCN(S(=O)(=O)c2ccc(-c3ccc4c(Nc5ccc6[nH]nnc6c5)ccnc4c3)cc2)CC1,,D6,"drug-resistant strain, blood stage",EC50,27 nM
CCn1cc(C(=O)O)c(=O)c2cc(F)c(N3CCC(C)CC3)cc21,,3D7,"72 h, blood stage",EC50,> 10000 nM
O=C(Nc1c(F)cccc1C(=O)O)c1ccc(-c2ccccc2)cc1,,NF54,"2 µM, 48 h, gametocyte",inhibition,38.8%
CCn1cc(-c2nc(C)no2)c(=O)c2cc(F)c(N3CCC(C)CC3)cc21,,3D7,blood stage,EC50,7.62 nM
Cc1ccc(-c2ccccc2C(=O)Nc2c(C)cccc2C(=O)O)cc1,SYBR Green,NF54,"10 µM, 96 h, blood stage",inhibition,8.4%
CN1CCN(c2ccnc(Nc3ccc4c(Nc5ccc(OCc6cccc(F)c6)c(Cl)c5)ccnc4c3)n2)CC1,,D6,"drug-resistant strain, blood stage",EC50,25 nM
CCn1cc(-c2nc(C)no2)c(=O)c2cc(F)c(N3CCC(Cc4ccccc4)CC3)cc21,,3D7,"72 h, blood stage",EC50,9 nM
O=C(Nc1ccc(F)cc1C(=O)O)c1ccc(-c2ccccc2)cc1,SYBR Green,NF54,"10 µM, 96 h, blood stage",inhibition,12.7%
CCOC(=O)c1cn(CC)c2cc(N3CCC(C)CC3)c(F)cc2c1=O,,3D7,"72 h, blood stage",EC50,28 nM
C[C@@H]1CC[C@H]2[C@@H](C)C(=O)O[C@@H]3O[C@@]4(C)CC[C@@H]1[C@]32OO4,,W2,"drug-resistant strain, blood stage",IC50,9 ng/mL
